Activity calls are given as the source filed them. The calls are words filed in the database; no cut-off is given here.
Columns and labels:
[1] = tested on: Human alphaherpesvirus 3; experiment: Antiviral activity against Varicella zoster virus Oka infected in HEL cells assessed as reduction in viral plaque formation; type: functional, organism-based; settings: Human alphaherpesvirus 3, strain Oka vaccine
Outline: (§1)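 Confluent cultures were inoculated with 20 PFU of virus with compound at varying concentrations (100, 20, … μM). Plaques were counted once plaque formation was complete in untreated infected controls.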

[2] = Selectivity index, ratio of CC50 for HEL cells to EC50 for thymidine kinase deficient Varicella zoster virus 07/1 infected in HEL cells; type: toxicity, cell-based; settings: human, read-out: Ratio CC50/EC50
Outline: (§2)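 SI is CC50 divided by EC50. CC50 comes from the 3-day HEL Coulter-counter growth assay. EC50 comes from the VZV plaque-reduction assay (20 PFU inoculum).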

[3] = tested on: Human alphaherpesvirus 2; experiment: Antiviral activity against Human simplex virus 2 G infected in HEL cells assessed as reduction in viral cytopathic effect; type: functional, organism-based; settings: Human alphaherpesvirus 2, strain G
Outline: (§3)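 Confluent cell monolayers were infected with 100 CCID50 of virus (1 CCID50 is the dose infecting 50% of cultures) with test compound at varying concentrations (100, 20, … μM). CPE was scored once it was complete in untreated infected controls.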

[4] = tested on: Mammalian orthoreovirus 1; experiment: Antiviral activity against Reovirus-1 infected in African green monkey Vero cells assessed as reduction in viral cytopathic effect; type: functional, organism-based; outline: as §3
[5] = tested on: Human betaherpesvirus 5; experiment: Antiviral activity against Human cytomegalovirus Davis infected in HEL cells assessed as reduction in viral cytopathic effect; type: functional, organism-based; settings: Human betaherpesvirus 5, Davis; outline: as §3
[6] = Selectivity index, ratio of CC50 for HEL cells to EC50 for Varicella zoster virus Oka infected in HEL cells; type: toxicity, cell-based; settings: human, read-out: Ratio CC50/EC50; outline: as §2
[7] = tested on: Coxsackievirus B4; experiment: Antiviral activity against Human coxsackievirus B4 infected in human HeLa cells assessed as reduction in viral cytopathic effect; type: functional, organism-based; outline: as §3
[8] = tested on: Sindbis virus; experiment: Antiviral activity against Sindbis virus infected in African green monkey Vero cells assessed as reduction in viral cytopathic effect; type: functional, organism-based; outline: as §3
[9] = tested on: Human alphaherpesvirus 1; experiment: Antiviral activity against Human simplex virus 1 KOS infected in HEL cells assessed as reduction in viral cytopathic effect; type: functional, organism-based; settings: Human alphaherpesvirus 1, KOS; outline: as §3
[10] = tested on: Influenza B virus; experiment: Antiviral activity against Influenza B virus infected in MDCK cells assessed as reduction in viral cytopathic effect; type: functional, organism-based
Outline: (§4)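 Nearly confluent MDCK cultures were infected with 100 CCID50 of virus with compound at varying concentrations (100, 20, … μM). CPE was scored when complete in untreated infected controls.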

[11] = tested on: Vaccinia virus; experiment: Antiviral activity against Vaccinia virus infected in HEL cells assessed as reduction in viral cytopathic effect; type: functional, organism-based; settings: Orthopoxvirus vaccinia; outline: as §3
[12] = tested on: HEL; experiment: Cytostatic activity against HEL cells after 3 days by Coulter counting method; type: cell-based; settings: human, 72 h
Outline: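 HEL cells were seeded at 5 × 10^3 cells/well and grown for 24 h, then given medium with graded compound concentrations. After 3 days at 37 °C, cells were counted with a Coulter counter.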

[13] = tested on: Human betaherpesvirus 5; experiment: Antiviral activity against Human cytomegalovirus AD169 infected in HEL cells assessed as reduction in viral cytopathic effect; type: functional, organism-based; settings: Human betaherpesvirus 5, AD169, HEL; outline: as §3
[14] = tested on: Influenza A virus; experiment: Antiviral activity against Influenza A virus (H1N1) infected in MDCK cells assessed as reduction in viral cytopathic effect; type: functional, organism-based; outline: as §4
[15] = tested on: Vesicular stomatitis virus; experiment: Antiviral activity against Vesicular stomatitis virus infected in human HeLa cells assessed as reduction in viral cytopathic effect; type: functional, organism-based; outline: as §3
[16] = tested on: Human alphaherpesvirus 3; experiment: Antiviral activity against thymidine kinase deficient Varicella zoster virus 07/1 infected in HEL cells assessed as reduction in viral plaque formation; type: functional, organism-based; settings: Human alphaherpesvirus 3, 07/1, HEL; outline: as §1
[17] = tested on: Human respirovirus 3; experiment: Antiviral activity against Human parainfluenza virus 3 infected in African green monkey Vero cells assessed as reduction in viral cytopathic effect; type: functional, organism-based; outline: as §3
[18] = tested on: Human immunodeficiency virus 1; experiment: Antiviral activity against Human immunodeficiency virus 1 LAV1 infected in primary human PBM cells after 6 days by reverse transcriptase activity-based assay; type: functional, organism-based
[19] = tested on: Coxsackievirus B4; experiment: Antiviral activity against Coxsackievirus B4 infected in African green monkey Vero cells assessed as reduction in viral cytopathic effect; type: functional, organism-based; outline: as §3
[20] = tested on: Human alphaherpesvirus 1; experiment: Antiviral activity against thymidine kinase deficient acyclovir-resistant Human simplex virus 1 KOS infected in HEL cells assessed as reduction in viral cytopathic effect; type: functional, organism-based; settings: Human alphaherpesvirus 1, KOS; outline: as §3
[21] = tested on: Influenza A virus H3N2; experiment: Antiviral activity against Influenza A virus H3N2 infected in MDCK cells assessed as reduction in viral cytopathic effect; type: functional, organism-based; outline: as §4
[22] = tested on: Respiratory syncytial virus; experiment: Antiviral activity against Respiratory syncytial virus infected in human HeLa cells assessed as reduction in viral cytopathic effect; type: functional, organism-based; outline: as §3
[23] = tested on: Human coronavirus 229E; experiment: Antiviral activity against Human coronavirus 229E infected in HEL cells assessed as reduction in viral cytopathic effect; type: functional, organism-based; outline: as §3
[24] = Cytotoxicity against HEL cells assessed as alteration of cell morphology by microscopic method; type: cell-based; settings: human
Outline: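 MCC is the lowest compound concentration giving a microscopically visible alteration of cell morphology.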

Structure (SMILES)	EC50 [1]	EC50 [3]	Activity [4]	EC50 [5]	Activity [7]	Activity [8]	EC50 [9]	Activity [10]	EC50 [13]	Activity [14]	Activity [15]	EC50 [16]	Activity [17]	Activity [18]	Activity [19]	EC50 [20]	Activity [21]	Activity [22]	EC50 [23]	MCC [24]	further results
Cc1cn(C/C=C/C[P@](=O)(N[C@@H](C)C(=O)OCc2ccccc2)Oc2ccccc2)c(=O)[nH]c1=O	0.39 µM	5.3 µM	inactive	44.7 µM	inactive	inactive	9.6 µM	inactive	29.9 µM	inactive	inactive	0.33 µM	inactive	inactive	inactive	3.2 µM	inactive	inactive	24.6 µM	> 100 µM	selectivity ratio [2]: ≥ 252; selectivity ratio [6]: ≥ 213; EC50 [11]: > 100 µM; CC50 [12]: ≥ 83 µM
C[C@H](NP(=O)(C/C=C/Cn1cc(F)c(=O)[nH]c1=O)Oc1ccccc1)C(=O)OCc1ccccc1 (some centres not stated)	> 100 µM	> 100 µM	inactive	> 20 µM	inactive	inactive	> 100 µM	inactive	> 20 µM	inactive	inactive	> 100 µM	inactive	inactive	inactive	79 µM	inactive	inactive	45 µM	≥ 100 µM	EC50 [11]: > 100 µM
Cc1cn(C/C=C/C[P@@](=O)(N[C@@H](C)C(=O)OCc2ccccc2)Oc2ccccc2)c(=O)[nH]c1=O	0.59 µM	2.9 µM	inactive	52.5 µM	inactive	inactive	11.5 µM	inactive	34.2 µM	inactive	inactive	0.39 µM	inactive	inactive	inactive	4.1 µM	inactive	inactive	60 µM	> 100 µM	selectivity ratio [2]: 141; selectivity ratio [6]: 93; CC50 [12]: 55 µM
C[C@H](NP(=O)(C/C=C/Cn1cc(Cl)c(=O)[nH]c1=O)Oc1ccccc1)C(=O)OCc1ccccc1 (some centres not stated)	44.7 µM	40 µM	inactive	> 20 µM	inactive	inactive	43 µM	inactive	> 20 µM	inactive	inactive	20 µM	inactive	inactive	inactive	24 µM	inactive	inactive	8.9 µM	≥ 100 µM	EC50 [11]: > 100 µM
Cc1cn(C/C=C/CP(=O)(N[C@@H](C)C(=O)OC(C)C)Oc2ccccc2)c(=O)[nH]c1=O (some centres not stated)	4.59 µM	> 100 µM	inactive	13.5 µM	inactive	inactive	> 100 µM	inactive	25.9 µM	inactive	inactive	1.03 µM	inactive	inactive	inactive	> 100 µM	inactive	inactive	> 100 µM	> 100 µM	selectivity ratio [2]: > 97; selectivity ratio [6]: > 22; EC50 [11]: > 100 µM; CC50 [12]: > 100 µM
COC(=O)[C@H](C)NP(=O)(C/C=C/Cn1cc(C)c(=O)[nH]c1=O)Oc1ccccc1 (some centres not stated)	8.13 µM	31 µM	inactive	≥ 70 µM	inactive	inactive	59 µM	inactive	≥ 72 µM	inactive	inactive	1.82 µM	inactive	inactive	inactive	23.5 µM	inactive	inactive	> 100 µM	> 100 µM	selectivity ratio [2]: > 55; selectivity ratio [6]: > 12; EC50 [11]: > 100 µM; CC50 [12]: > 100 µM
